An excerpt weighted towards active compounds, which were near 0.3% of everything screened.
KSHV LANA nucl: LANA-nucleosome interaction inhibition. FITC-LANA1-23 / chicken nucleosome fluorescence polarization; hits give low values. z-score (no concentration beside the values). hit rate 0.3% among 51,000. AID 720717;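 active = both repeat wells score below -2 in polarization z-score versus plate sample wells, excluding overly bright wells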
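Assay system: purified chicken nucleosomes with FITC-labelled LANA N-terminal peptide (1-23) / Probe or stimulus: 50 nM FITC-LANA1-23 probe / Compound dosing: pin-transferred compound, 100 nL / Times: compound with peptide–nucleosome mix 10–45 min at room temperature / Technique: fluorescence polarization, 480 nm excitation, 535 nm parallel and perpendicular emission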
Ab BasE inh: inhibitors of Acinetobacter baumannii siderophore enzyme BasE | purified BasE, fluorescence polarization binding displacement | hit rate 0.1% among 84,000 | inhibition, % (test concentration not listed); in the data active = inhibition above about 25%, passing the limit was not always enough;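 also: 0% = negative plate control signal and 100% = positive plate control signal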
* marks the source's active call; other numbers are inactive results; nt = no result given; ! = not active in a repeat.

SMILES	KSHV LANA nucl	Ab BasE inh
O=C(O)Cc1ccc(S(=O)(=O)N2CCOCC2)s1	nt	2
COc1cc2c(cc1OC)-c1nnc(-c3cccnc3)n1C1(CCCC1)C2	-0.23	0
CCN1C=CC2=C(C#N)C(N)C(C#N)(C#N)C(c3cccs3)C2C1 (centres undefined)	-6.3*	16
COc1cc(/C=N/NC(=O)c2cc(C3CC3)[nH]n2)ccc1O	0.33	49*
COc1cccc(CNC(=O)CC2=NS(=O)(=O)c3ccccc3N2)c1	-0.79	1
COc1ccccc1-n1cnc2cc(NCc3ccncc3)ccc21	0.49	32*
O=C1Oc2ccccc2C2c3sc(=O)[nH]c3SC(c3ccccc3)C12 (centres undefined)	-0.44	0
Nc1nnc(CCC(CCc2nnc(N)s2)(CCc2nnc(N)s2)C(=O)c2ccccc2)s1	-1.2	-2
COc1cccc(=O)c2c(C)oc(C)c12	-4.4*	12
O=C(Nc1cccnc1)/C(N=Nc1cccnc1)=C(\O)c1ccccc1	nt	32*
CN1CCc2nc(NC(=O)c3ccc(S(=O)(=O)N(C)C)cc3)sc2C1	nt	1
CC(=O)Nc1ccc(N/C(C)=C/C(=O)c2cccnc2)cc1	-0.39	39*
O=c1oc2ccccc2c(O)c1Cc1cc(Cl)c2cccnc2c1O	nt	23
Cc1cc(C(=O)OCC(=O)c2ccc3c(c2)OCO3)c2ccccc2n1	nt	-3
O=C(O)CCC(C(=O)O)N1C(=O)/C(=C/C=C/c2ccco2)SC1=S (centres undefined)	-2.2*	9
CCCCC/C=C\C/C=C\C/C=C\C/C=C\CCCC(=O)OC(CO)CO	-2.1*	-1
CC(=O)Nc1ccc2oc(C)nc2c1	1.1	37*
CN(C)C(=O)Cn1c(-c2ccc(F)cc2)ccc(C#N)c1=O	-0.43	-1
O=C(O)CCc1ccc(-c2ccc(F)cc2)n1CC1CCCO1 (centres undefined)	2.7	-2
CCNC(=S)N1CCN(S(=O)(=O)c2ccc(C)cc2)CC1	nt	-3
CN(CC1COc2ccccc2O1)C(=O)C1(c2ccccc2)CC1 (centres undefined)	nt	3
N#C/C(=C\C=C\c1ccco1)C(N)=S	-0.63	33*
COC(=O)c1ccc(N2CCN(Cc3ccccc3)CC2)c(N)c1	-0.23	-1
Cc1csc(C(C#N)C(=O)CSc2nc3ccccc3n2-c2ccccc2)n1 (centres undefined)	nt	35*
Cc1nc2ccn(Cc3cccnc3)c(=O)c2cc1C(=O)NCCCc1ccco1	-2.1*	3
SMILES	KSHV LANA nucl	Ab BasE inh
CCOc1ccc(C(=O)Nc2nc3cc4c(cc3s2)OCO4)cc1	-2.2*	1
CC1(C)NC(=O)C(C#N)=C(SCc2ccccc2)S1	-1.2	38*
Cc1cc(-n2c(C)cc(/C=C/C(=O)N3CCN(S(=O)(=O)Cc4ccccc4)CC3)c2C)no1	nt	0
CN1c2ccccc2C(=O)C(=C2SCCCS2)S1(=O)=O	-1.5	3
N#C/C(=C\c1ccco1)C(N)=S	nt	-2
O=C(CCCOc1ccccc1)Nn1cnnc1	0.21	2
COc1cc2c(cc1OC)C(CNC(=O)OCc1ccccc1)NCC2 (centres undefined)	0.68	-3
O=C(Cc1ccccc1)Nn1cnc2c(cnn2-c2ccccc2)c1=O	-0.8	-1
CCn1c(O)c(C=Nc2ccccc2)oc1=S	nt	2
COc1ccc(SCC(=O)c2cn(CCC#N)c3ccccc23)cc1	nt	-3
CCOc1cc(/C=C/c2ccccc2OC)cc(=O)c2c(C)oc(C)c12	nt	16
CC(C)NC(=O)NC1C2CC3CC(C2)CC1C3 (centres undefined)	1.5	-1
Cc1ccc(C)c(C(=O)NCCc2ccccn2)c1	nt	-1
Nc1nnc(SCC(=O)N2CCCCC2)n1CC(=O)N1CCCCC1	0.096	5
COc1cccc2c1C(=O)c1c(O)c3c(c(O)c1C2=O)C[C@@](O)(C(=O)CO)C[C@@H]3OC1C[C@H](N)[C@H](O)[C@H](C)O1 (some centres undefined)	-7.5*	nt
CC1=C(C(=O)Nn2cnc3cccc(F)c3c2=N)Sc2ccccc2N1	nt	36*
O=C(Cc1n[nH]c(=O)c2ccccc12)OCCOc1cccc(Cl)c1	nt	0
COc1cccc(N2CCN(C(=O)c3nn(C)c4c3COc3ccccc3-4)CC2)c1	-2.3*	3
CC(CO)(CO)N=Cc1c(O)[nH]c(=O)[nH]c1=O	0.42	2
Cc1ccc(C)c(-n2nnnc2SCC(=O)OCC(=O)Nc2ccccc2C)c1	nt	2
O=C(NNc1ccccc1)c1cnn2c(C(F)(F)F)cc(C(F)(F)F)nc12	-0.69	4
O=C(NC1CC1)c1ccc(C2SCC(=O)N2Cc2ccco2)cc1 (centres undefined)	-0.009	0
COc1ccc(N/C(C)=C/C(=O)c2ccccc2)cc1	-0.32	0
COc1ccc(C2=NN(C(=O)COn3nnc4ccccc43)C(c3ccco3)C2)cc1 (centres undefined)	nt	1
CC(C)=C1Cc2cc3ccc(=O)oc3cc2O1	-0.22	2
SMILES	KSHV LANA nucl	Ab BasE inh
O=C(/C=C/c1ccccc1)Nn1cnc2c(cnn2-c2ccccc2)c1=O	-1.2	1
CC(C)CC(NS(=O)(=O)c1ccc2c(c1)CCCC(=O)N2)C(=O)N1CCOCC1 (centres undefined)	nt	2
CC(=O)N1CCOc2ccc(S(=O)(=O)NCC3CCC(C(=O)Nc4ccc(C)cc4)CC3)cc21 (centres undefined)	-1.4	0
Cc1cc(SC(C)C(=O)O)n2c(nc3ccccc32)c1C#N (centres undefined)	nt	-1
CCCn1c(SCc2c(C(=O)OCC)oc3ccccc23)nnc1-c1ccncc1	nt	0
O=C(c1csc(-c2ccccc2)n1)N(Cc1ccccn1)Cc1ccccn1	-2*	nt
O=C1NC(=O)/C(=C\c2cn(Cc3ccccc3F)c3ccccc23)N1	nt	2
O=C(CCc1nc2ccccc2o1)OCc1cc(=O)n2c3c(sc2n1)CCCC3	nt	0
O=C(CN1CCN(c2ccc(C(F)(F)F)cn2)CC1)c1ccccc1	-0.041	0
O=C(CSc1n[nH]c(=O)[nH]c1=O)Nc1ccccc1C(=O)c1ccccc1	nt	38*
CSC1=N/C(=C\c2ccccc2)C(=O)S1	-0.56	2
COc1ccc(C)cc1CCNCc1cnn(-c2ccccc2)n1	nt	-1
CCN(CC)c1ccc(/C=C2\N=C(SC)SC2=O)cc1	-2.6*	9
Nc1cc[n+](CC(O)CO)cc1 (centres undefined)	-3.1*	-90
O=c1cc[nH]c2c(Cl)c(Cl)ccc12	nt	-10
CC(C)c1c(Br)c(=O)oc2c3c4c(cc12)CCCN4CCC3	nt	21
Cc1nn(Cc2ccccc2)c(Cl)c1/C=C/C(=O)OCc1nnc(-c2ccccc2)o1	nt	-1
Cc1ccc2c(c1)c1c(n2C)C(C#N)CCC1 (centres undefined)	-0.56	2
O=C1c2ccccc2-c2n[nH]c3cccc1c23	-2*!	9
CN(CC1COc2ccccc2O1)C(=O)NC12CC3CC(CC(C3)C1)C2 (centres undefined)	nt	30*
COc1ccc(C(=O)C(C(c2ccccc2)N2CCOCC2)N2CCOCC2)cc1 (centres undefined)	nt	1
C/C(=N\NC(=S)NC1CCCCC1)c1ccc(S(=O)(=O)NCc2ccco2)cc1	nt	-1
NC(=O)NC(=O)COc1ccccc1Br	nt	0
CCn1c(O)c(C=Nc2cccc(O)c2)sc1=S	-2.4*	0
CCOC(=O)c1c2ccc(O)cc2n2ccccc12	-7*	nt
